Legend:
[1] = target: T1, Muscarinic acetylcholine receptor M2 (Homo sapiens, UniProt P08172); assay: Binding affinity to human muscarinic acetylcholine receptor M2 expressed in CHOK9 cell homogenate assessed as saturation binding after 2 hrs by liquid scintillation counting assay
T1 sequence (P08172 whole entry): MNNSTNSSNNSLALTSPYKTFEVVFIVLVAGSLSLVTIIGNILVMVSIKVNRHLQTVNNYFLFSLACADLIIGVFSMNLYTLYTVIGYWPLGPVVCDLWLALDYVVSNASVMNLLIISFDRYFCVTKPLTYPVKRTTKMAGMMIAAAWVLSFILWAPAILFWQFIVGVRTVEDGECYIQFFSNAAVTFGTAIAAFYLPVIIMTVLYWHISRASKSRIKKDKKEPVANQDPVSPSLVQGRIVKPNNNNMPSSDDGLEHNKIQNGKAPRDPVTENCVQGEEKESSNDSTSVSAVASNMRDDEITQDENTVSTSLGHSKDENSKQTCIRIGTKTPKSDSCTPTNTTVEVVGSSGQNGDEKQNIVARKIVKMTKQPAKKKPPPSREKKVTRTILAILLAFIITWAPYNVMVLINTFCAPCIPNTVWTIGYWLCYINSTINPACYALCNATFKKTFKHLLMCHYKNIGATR

[2] = target: T1, Muscarinic acetylcholine receptor M2; assay: Binding affinity to human muscarinic acetylcholine receptor M2 expressed in live adherent CHOK9 cells after 2 hrs by liquid scintillation counting assay; type: cell-based
In short: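 Live adherent CHO-hM2 cells in L15 medium with 1% BSA, 23 ± 1 °C, 2 h incubation. Competition at 2 nM radioligand; additional 4, 8, 15 and 30 nM in W84 experiments. […] Saturation data fitted one-site; competition by four-parameter logistic fits; at least three experiments in triplicate.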

[3] = target: T1, Muscarinic acetylcholine receptor M2; assay: Binding affinity to human muscarinic acetylcholine receptor M2 expressed in CHOK9 cell homogenate after 2 hrs by liquid scintillation counting assay; conditions: read-out: Kd(app)
In short: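 CHO-hM2 cell homogenates (25–30 μg protein/well) in L15 medium with 1% BSA, 23 ± 1 °C, 2 h with tritiated dimeric radioligand. Competition used 0.5 nM radioligand; additional 0.4, 1, 2 and 4 nM in W84 experiments. […] Four-parameter logistic fits; at least three experiments in triplicate.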

[4] = target: T1, Muscarinic acetylcholine receptor M2; assay: Displacement of [3H]NMS from human muscarinic acetylcholine receptor M2 expressed in CHOK9 cells after 3 hrs by liquid scintillation counting assay; type: cell-based; conditions: read-out: Ki

- Kd [1]: 4.6 nM
- Kd [2]: 8.4 nM
- Kd [3]: 3 to 4.6 nM
- Ki [4]: 0.71 nM
Compound: O=C(O)C(F)(F)F.O=C(O)C(F)(F)F.O=C(O)C(F)(F)F.O=C(O)C(F)(F)F.[3H]CC([3H])C(=O)NC1CN(CCCCC2CCN(CC(=O)N3c4ccccc4NC(=O)c4ccccc43)CC2)CCN(CCCCC2CCN(CC(=O)N3c4ccccc4NC(=O)c4ccccc43)CC2)C1 (centres undefined)

From ChEMBL document CHEMBL4049434, “Radiolabeled Dibenzodiazepinone-Type Antagonists Give Evidence of Dualsteric Binding at the M2 Muscarinic Acetylcholine Receptor” (J Med Chem, 2017)
